The nature of experiment [1]: Her2 expression decrease, cell viability multiplex – SKBR3 breast tumor cells, AlphaScreen, ATP viability, primary screen (AID 461;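 active = Her2 level under about 52% in both replicate screens, with viability over 70% of control, limit read from the data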;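 as to Her2 level: lower value means less Her2 protein in the cells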;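 as to viability: percent of carrier control wells set as 100% viability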). To be noted: SKBR3 Her2 protein level, 18-24 h, measured here: SKBR3 viability, ATP luminescence, at 10 µM. A general note: Bead proximity is the source of the signal in Alpha formats.
Experiment [2] deals with Receptor tyrosine-protein kinase erbB-2 (Homo sapiens) (UniProt P04626). The description is as above. To be noted: 18-24 h, at 10 µM, stronger effect = lower value.
Experiment [3] in a line: reduced viability of SK-BR-3 breast cancer cells – cell-based, 24 h, human, pilot screen (AID 572).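 Also: compound exposure lasted between 18 and 24 h rather than exactly 24 h; 100% = carrier-treated control wells.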 To be noted: SK-BR-3 viability, CellTiter-Glo luminescence, at 10 µM, stronger effect = lower value. Background: ATP-based viability assays read luminescence as a measure of living cells.
Experiment [4] is described as follows: HUVEC growth inhibition – cell-based, human, primary screen (AID 575;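 active = viability at or below 30% in both replicate assays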;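 also: 100% = median of untreated cell wells with 0.1% DMSO on each plate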). As to conditions: HUVEC proliferation, CellTiter-Glo luminescence, 72 h; at 10 µM; stronger effect = lower value. The procedure, abridged: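 Test system: HUVEC primary cells. Quantity: 1250 endothelial cells in each well. Dosing: single-point 10 µM, DMSO 0.1% final. Incubation: 72 h treatment at 37 °C. Measured by: CTG luminescence. Control set: DMSO cell controls and MePR drug controls. Plate: collagen-coated 384-well format.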

Experiment [5] can be described thus: H69AR cell proliferation blockers – human, duplicate replicates, primary screen (AID 580;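 active = viability at or under a set limit in both replicates, limit being median viability minus 3 SD, cut at about 48% in these data, passing the limit was not always enough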;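 also: 100% = mean luminescence of untreated wells and 0% = no signal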). As to conditions: H69AR lung tumor cells viability, ATP luminescence, 72 h; at 10 µM; stronger effect = lower value.
Experiment [6] in a line: MRP1 drug-resistance reversers in H69AR cells – cell-based, doxorubicin co-treatment, pilot screen (AID 601;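 active = viability loss from added drug above about 55%, and viability with drug at most 40%, in both replicates, limit read from the data, passing the limit was not always enough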). To be noted: CellTiter-Glo, 72 h, at 10 µM; for differential viability (reversal): stronger effect = higher value.
Experiment [7] in a line: yeast transport mutant growth inhibition pilot in 384-well plates, post-Golgi transport modulator project (AID 636; in the data active = inhibition above about 31%). To be noted: absorbance 615 nm, about 18 h, stronger effect = higher value.
Experiment [8] in a line: growth suppression of yeast trafficking mutant, preliminary HTS, modulators of trafficking downstream of Golgi apparatus project, 1536-format plate, OD 615 nm (AID 637; in the data active = inhibition above about 30%). To be noted: yeast transport mutant growth, absorbance 615 nm, 18 h; stronger effect = higher value.
Setting [9] is: H69AR cells + 2 uM doxorubicin, measured here: viability with 2 uM doxorubicin, stronger effect = lower value.
The mark [10] stands for this setting: H69AR cells, compound alone cytotoxicity.

Structures are written as SMILES. Activity calls are given as the source filed them.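 The calls were made as follows, unless noted: active = viability at or below 10% of carrier control in both of two separate runs; inconclusive = viability at or below 10% in only one of the two runs; inactive = the rest.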

The values below come from PubChem BioAssay.

One may read the viability as a read-out of living cells in per cent, often relative to untreated cells. The term inhibition denotes the drop in the measured response relative to a control, in per cent.

Receptor tyrosine-protein kinase erbB-2 (Homo sapiens), sequence (P04626 whole entry, looked up): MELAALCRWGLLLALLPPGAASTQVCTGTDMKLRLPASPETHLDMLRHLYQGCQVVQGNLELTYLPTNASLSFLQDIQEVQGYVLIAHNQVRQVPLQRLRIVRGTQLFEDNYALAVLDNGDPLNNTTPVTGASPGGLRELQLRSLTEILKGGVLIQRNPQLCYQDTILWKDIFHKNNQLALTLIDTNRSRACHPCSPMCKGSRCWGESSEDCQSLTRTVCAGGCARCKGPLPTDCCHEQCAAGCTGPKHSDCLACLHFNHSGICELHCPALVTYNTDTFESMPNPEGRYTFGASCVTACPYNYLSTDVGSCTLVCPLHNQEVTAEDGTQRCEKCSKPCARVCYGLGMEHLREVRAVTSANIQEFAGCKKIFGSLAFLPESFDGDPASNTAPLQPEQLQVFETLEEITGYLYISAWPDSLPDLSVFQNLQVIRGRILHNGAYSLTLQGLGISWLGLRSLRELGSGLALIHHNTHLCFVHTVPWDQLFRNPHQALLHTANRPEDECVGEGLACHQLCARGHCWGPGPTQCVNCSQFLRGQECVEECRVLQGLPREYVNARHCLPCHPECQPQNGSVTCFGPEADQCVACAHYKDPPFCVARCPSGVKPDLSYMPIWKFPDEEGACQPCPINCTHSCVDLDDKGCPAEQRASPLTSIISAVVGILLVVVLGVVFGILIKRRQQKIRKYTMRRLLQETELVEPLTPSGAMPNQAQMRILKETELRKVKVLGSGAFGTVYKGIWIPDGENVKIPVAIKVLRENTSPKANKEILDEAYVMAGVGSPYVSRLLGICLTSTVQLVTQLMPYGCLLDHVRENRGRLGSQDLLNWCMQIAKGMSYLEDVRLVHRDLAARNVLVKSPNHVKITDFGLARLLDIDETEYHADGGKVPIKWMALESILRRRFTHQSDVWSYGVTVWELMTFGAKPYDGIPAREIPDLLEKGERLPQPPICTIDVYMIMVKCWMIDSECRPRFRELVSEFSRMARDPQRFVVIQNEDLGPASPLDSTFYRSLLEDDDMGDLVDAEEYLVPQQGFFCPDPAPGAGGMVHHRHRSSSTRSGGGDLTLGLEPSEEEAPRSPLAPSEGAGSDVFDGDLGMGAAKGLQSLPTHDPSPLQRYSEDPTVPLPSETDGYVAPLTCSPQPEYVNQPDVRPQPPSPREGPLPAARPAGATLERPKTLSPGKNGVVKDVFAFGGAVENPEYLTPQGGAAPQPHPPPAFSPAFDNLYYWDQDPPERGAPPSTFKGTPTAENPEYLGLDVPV

In the case of `Cc1cc(NC(=O)C23CCC(C)(c4nc5cc(Cl)c(Cl)cc5nc42)C3(C)C)no1` (stereo not given), the viability in experiment [1] was 124%; in experiment [3], 124% (inactive); in experiment [4], 88.5% (inactive); in experiment [5], 91.6% (inactive); in experiment [6] (setting [9]), 77.1%; in experiment [6] (setting [10]), 91.6%. Moreover, the Her2 level in experiment [2] is 96.5% (inactive). The differential viability (reversal) in experiment [6] (H69AR cells + 2 uM doxorubicin) is 14.6% (inactive). The inhibition was -3.42% (inactive) in experiment [7] and 6.29% (inactive) in experiment [8].
For `c1ccc(-c2noc(C34CC5CC(CC(C5)C3)C4)n2)nc1`, the viability is 130% in experiment [1]; 130% (inactive) in experiment [3]; 94.8% (inactive) in experiment [4]; 83.4% (inactive) in experiment [5]; 66.2% in experiment [6] (setting [9]); 83.4% in experiment [6] (setting [10]). For the same molecule, the Her2 level in experiment [2] was 106% (inactive). Further, in experiment [6] (H69AR cells + 2 uM doxorubicin), the differential viability (reversal) was 17.3% (inactive). For the same molecule, the inhibition in experiment [7] was -4.87% (inactive); in experiment [8], 2.13% (inactive).
In the case of `CC/C(O)=C(/C#N)c1nnc2n1CCCCC2`, the viability was 100% in experiment [1]; 100% (inactive) in experiment [3]; 101% (inactive) in experiment [4]; 97.4% (inactive) in experiment [5]; 86.5% in experiment [6] (setting [9]); 97.4% in experiment [6] (setting [10]). The Her2 level in experiment [2] is 84% (inactive). Besides, in experiment [6] (H69AR cells + 2 uM doxorubicin), the differential viability (reversal) was 10.8% (inactive). Also, the inhibition in experiment [7] was -4.68% (inactive); in experiment [8], -5.71% (inactive).
Regarding `CN(C(=O)COc1cc(=O)n(C)c2ccccc12)c1ccc(Br)cc1`, the viability was 100% in experiment [1]; 100% (inactive) in experiment [3]; 74.5% (inactive) in experiment [4]; 82.5% (inactive) in experiment [5]; 78.3% in experiment [6] (setting [9]); 82.5% in experiment [6] (setting [10]). Moreover, the Her2 level in experiment [2] was 104% (inactive). The differential viability (reversal) in experiment [6] (H69AR cells + 2 uM doxorubicin) is 4.22% (inactive). The inhibition is -1.87% (inactive) in experiment [7] and -4.1% (inactive) in experiment [8].
On to `COc1cc(S(=O)(=O)NC2CCCCC2)ccc1Cl`, for which the viability is 94.5% in experiment [1]; 94.5% (inactive) in experiment [3]; 82.3% (inactive) in experiment [4]; 92.7% (inactive) in experiment [5]; 85.3% in experiment [6] (setting [9]); 92.7% in experiment [6] (setting [10]). Moreover, the Her2 level in experiment [2] is 84.5% (inactive). Moreover, the differential viability (reversal) in experiment [6] (H69AR cells + 2 uM doxorubicin) is 7.43% (inactive). Besides, the inhibition is -3.95% (inactive) in experiment [7] and -2.7% (inactive) in experiment [8].
Turning to `CCN(Cc1cc2cc(OC)ccc2[nH]c1=O)C(=O)Cc1ccc(OC)cc1`, the viability in experiment [1] was 91%; in experiment [3], 91% (inactive); in experiment [4] it was 96.5% (inactive); in experiment [5] it was 88.2% (inactive); in experiment [6] (setting [9]), 81.9%; in experiment [6] (setting [10]) it was 88.2%. In addition, the Her2 level in experiment [2] is 87.5% (inactive). The differential viability (reversal) in experiment [6] (H69AR cells + 2 uM doxorubicin) was 6.29% (inactive). Further, the inhibition in experiment [7] is -0.66% (inactive); in experiment [8] it was -3.44% (inactive).
As for `O=C(CCCC(=O)N(CC(=O)NC1CCCCC1)Cc1ccc2c(c1)OCO2)Nc1ccccn1`, the viability was 102% in experiment [1]; 102% (inactive) in experiment [3]; 101% (inactive) in experiment [4]; 92.3% (inactive) in experiment [5]; 81.9% in experiment [6] (setting [9]); 92.3% in experiment [6] (setting [10]). For the same molecule, the Her2 level in experiment [2] is 97.5% (inactive). Further, the differential viability (reversal) in experiment [6] (H69AR cells + 2 uM doxorubicin) is 10.4% (inactive). The values for the inhibition in experiment [7] and in experiment [8] were -6.18% (inactive) and 0.32% (inactive), respectively.
On to `COc1ccc(-n2c(=O)[nH]cc(C(=O)Nc3ccc(NC(C)=O)cc3)c2=O)cc1`, for which the viability in experiment [1] was 100%; in experiment [3] it was 100% (inactive); in experiment [4], 98.8% (inactive); in experiment [5] it was 96.1% (inactive); in experiment [6] (setting [9]), 95.7%; in experiment [6] (setting [10]), 96.1%. Moreover, the Her2 level in experiment [2] is 106% (inactive). In addition, in experiment [6] (H69AR cells + 2 uM doxorubicin), the differential viability (reversal) was 0.385% (inactive). Also, the inhibition in experiment [7] was -3.78% (inactive); in experiment [8] it was 0% (inactive).
On to `O=C(NCC(c1cccnc1)N1CCOCC1)c1cccs1` (stereo not given), for which the viability in experiment [1] is 101%; in experiment [3], 101% (inactive); in experiment [4], 89.6% (inactive); in experiment [5], 92.5% (inactive); in experiment [6] (setting [9]) it was 93.1%; in experiment [6] (setting [10]), 92.5%. The Her2 level in experiment [2] is 75.5% (inactive). For the same molecule, the differential viability (reversal) in experiment [6] (H69AR cells + 2 uM doxorubicin) was -0.595% (inactive). Further, the inhibition was -2.24% (inactive) in experiment [7] and 11.2% (inactive) in experiment [8].
`CC1CCc2c(sc(N)c2C(N)=O)C1` (stereo not given): the viability in experiment [1] was 95.5%; in experiment [3], 95.5% (inactive); in experiment [4] it was 86.7% (inactive); in experiment [5], 91.5% (inactive); in experiment [6] (setting [9]) it was 84.9%; in experiment [6] (setting [10]), 91.5%. The Her2 level in experiment [2] is 81% (inactive). For the same molecule, in experiment [6] (H69AR cells + 2 uM doxorubicin), the differential viability (reversal) was 6.62% (inactive). Also, the inhibition was -0.26% (inactive) in experiment [7] and 4.5% (inactive) in experiment [8].
For the molecule `O=C(c1ccco1)N1CCN(c2cccc(Cl)c2)CC1`, the viability in experiment [1] was 101%; in experiment [3] it was 101% (inactive); in experiment [4], 88.1% (inactive); in experiment [5] it was 97.9% (inactive); in experiment [6] (setting [9]), 92.7%; in experiment [6] (setting [10]) it was 97.9%. Besides, in experiment [2], the Her2 level is 103% (inactive). Besides, in experiment [6] (H69AR cells + 2 uM doxorubicin), the differential viability (reversal) was 5.25% (inactive). Besides, the figures for the inhibition in experiment [7] and in experiment [8] were -0.93% (inactive) and -9.68% (inactive), respectively.
For `CCOC(=O)c1c(C)[nH]c(C(=O)CSc2nc3ccccc3o2)c1C`, the viability is 85.5% in experiment [1]; 85.5% (inactive) in experiment [3]; 88.6% (inactive) in experiment [4]; 73.3% (inactive) in experiment [5]; 92.2% in experiment [6] (setting [9]); 73.3% in experiment [6] (setting [10]). For the same molecule, the Her2 level in experiment [2] was 85% (inactive). Also, the differential viability (reversal) in experiment [6] (H69AR cells + 2 uM doxorubicin) was -18.9% (inactive). The inhibition in experiment [7] was -1.15% (inactive); in experiment [8] it was -5.17% (inactive).
Consider `Cn1c(=O)c2c(nc(CN3CCCCC3)n2CCc2ccccc2)n(C)c1=O`, for which the viability in experiment [1] is 87%; in experiment [3] it was 87% (inactive); in experiment [4] it was 111% (inactive); in experiment [5] it was 91.9% (inactive); in experiment [6] (setting [9]) it was 93.9%; in experiment [6] (setting [10]), 91.9%. Further, the Her2 level in experiment [2] is 107% (inactive). Besides, in experiment [6] (H69AR cells + 2 uM doxorubicin), the differential viability (reversal) is -1.94% (inactive). In addition, the figures for the inhibition in experiment [7] and in experiment [8] were 2.27% (inactive) and 13.8% (inactive), respectively.
For the molecule `Cc1cccc(Cn2c(=O)n(Cc3ccco3)c(=O)c3ccccc32)c1`, the viability in experiment [1] is 87%; in experiment [3], 87% (inactive); in experiment [4] it was 100% (inactive); in experiment [5], 92.5% (inactive); in experiment [6] (setting [9]), 102%; in experiment [6] (setting [10]), 92.5%. Also, the Her2 level in experiment [2] was 97.5% (inactive). Moreover, in experiment [6] (H69AR cells + 2 uM doxorubicin), the differential viability (reversal) is -9.65% (inactive). Moreover, the figures for the inhibition in experiment [7] and in experiment [8] were -2.11% (inactive) and 1.15% (inactive), respectively.
As for `COC(=O)C(C)C1Sc2ccccc2NC1=O` (stereo not given), the viability is 121% in experiment [1]; 121% (inactive) in experiment [3]; 119% (inactive) in experiment [4]; 93.9% (inactive) in experiment [5]; 81.8% in experiment [6] (setting [9]); 93.9% in experiment [6] (setting [10]). For the same molecule, the Her2 level in experiment [2] was 100% (inactive). Moreover, the differential viability (reversal) in experiment [6] (H69AR cells + 2 uM doxorubicin) is 12.1% (inactive). In addition, the inhibition was -7.7% (inactive) in experiment [7] and 2.83% (inactive) in experiment [8].
